Experimental data published in PubChem BioAssay.
Activity calls are given as the source filed them.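 How the source made its calls, unless noted: active means fluorescence slope after compound addition differing from the mean of all tested samples at 99.7% confidence, mostly higher but some lower; inactive means the rest.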

Key:
[1] = inhibitors of TNFa-induced NFkB p65 translocation, primary screen, imaging, HUVEC, MLSMR starter and 10KST1 sets (AID 438;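 active means inhibition above 20% together with a positive visual image hit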;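 further: compound added about 3h40 before a 20 min TNFalpha stimulation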;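 on inhibition: signal is the nuclear over cytoplasmic p65 intensity ratio per well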); details: HUVEC TNFa-induced p65 nuclear translocation; cell count: measured here: nuclei count (cytotoxicity indicator), at 2.08 µM; inhibition: at 2 µM, stronger effect = higher value, 0% TNFa-plus-vehicle, 100% no-TNFa wells
[2] = reduction of polyQ htt aggregates in cells – imaging, exon1htt(103Q)mCFP cells, high-content imaging, primary screen (AID 483;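 active means visual image review flags a hit and inhibition of aggregation exceeds 20%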;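 further: compound exposure lasted 3 days before fixation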;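 on nuclei count: percent of the per-plate median nuclei count of sample wells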); details: exon1htt(103Q)mCFP cell line, aggregate imaging, at 2 µM; inhibition of aggregation: stronger effect = higher value; nuclei count: measured here: cell count, toxicity
[3] = endothelial E-selectin expression blockers – imaging, HUVEC, immunofluorescence, MLSMR starter and 10KST1 sets, primary screen (AID 487;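 active means visually confirmed hit in the image check and inhibition above 20%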;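 on inhibition: signal is fraction of cell area covered by stained E-selectin grains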;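 on nuclei count: 100% = median nuclei count of all wells on the same plate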); details: HUVEC TNFalpha-induced E-selectin immunofluorescence imaging, at 2 µM; inhibition: stronger effect = higher value; nuclei count: measured here: cell number, toxicity
[4] = target: Voltage-gated potassium channel subunit beta-2 (Rattus norvegicus) (UniProt P62483); assay: inhibitors of rat Kvbeta2 reductase activity – biochemical, NADPH fluorescence, primary screen (AID 622;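 active means fluorescence slope higher than the sample average by over 3 SD, cut at about -0.22 in these data, passing the limit was not always enough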;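 further: slope of raw intensity against log time taken from 70 to 1610 s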); details: recombinant KvBeta, 4-cyanobenzaldehyde reduction, at 10 µM, stronger effect = higher value
[5] = target: Voltage-gated potassium channel subunit beta-2 (Rattus norvegicus) (UniProt P62483); assay: enhancers of rat Kvbeta2 NADPH turnover – biochemical, NADPH fluorescence, primary screen (AID 623;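 active means NADPH fluorescence slope more negative than the mean of all samples by about 3 SD, 99.7% confidence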;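 further: fluorescence intensity change per second fitted from 20 to 320 s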); details: Recombinant KvBeta, NADPH fluorescence decrease slope, 10 min; at 10 µM; stronger effect = lower value
[6] = target: Muscarinic acetylcholine receptor M4 (Homo sapiens) (UniProt P08173); assay: M4-linked GIRK flux change, two-sided – cell-based, HEK293 M4/GIRK, thallium flux, BTC-AM, M4 allosteric agonist project, primary screen (AID 625); details: at 10 µM, actives lie on both sides;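 further: thallium influx through GIRK channels coupled to M4 in HEK293 cells with BTC-AM dye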
Outline: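 assay system = HEK293 cells with M4 receptor and GIRK channels | medium = pH 7.3 thallium assay buffer | doses = 10 µM final, single point | timing = cells overnight at 37 °C, BTC-AM loading 1 h, reads 2 min total | signal = BTC-AM fluorescence, 1 Hz kinetic reads | read-out = post-addition slope, 15–24 s, of baseline-normalized fluorescence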

[7] = blockers of RIG-like receptor reporter activation – cell-based, Sendai virus stimulus, luciferase, 10K MLSCN set, TLR/RLR signaling modifier project, primary screen (AID 602276;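 active means inhibition at or above 50% at 10 µM; inactive means inhibition below 50%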;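 further: firefly luciferase from ISG56 promoter only with Renilla not read in this screen; 0% = Sendai virus plus DMSO and 100% = medium plus DMSO without virus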); details: HEK293 RL24 IRF3 luciferase reporter, at 10 µM, stronger effect = higher value
[8] = TLR3 IRF3 reporter activation blockers – cell-based, poly I:C stimulus, luciferase, 10K MLSCN set, primary screen (AID 602277;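 active means inhibition of the reporter signal at or above 50%; inactive means inhibition below 50%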); details: HEK293-TLR3 RL24 IRF3 luciferase reporter, at 10 µM, stronger effect = higher value

Chain of Voltage-gated potassium channel subunit beta-2 (Rattus norvegicus) (P62483 whole entry, looked up): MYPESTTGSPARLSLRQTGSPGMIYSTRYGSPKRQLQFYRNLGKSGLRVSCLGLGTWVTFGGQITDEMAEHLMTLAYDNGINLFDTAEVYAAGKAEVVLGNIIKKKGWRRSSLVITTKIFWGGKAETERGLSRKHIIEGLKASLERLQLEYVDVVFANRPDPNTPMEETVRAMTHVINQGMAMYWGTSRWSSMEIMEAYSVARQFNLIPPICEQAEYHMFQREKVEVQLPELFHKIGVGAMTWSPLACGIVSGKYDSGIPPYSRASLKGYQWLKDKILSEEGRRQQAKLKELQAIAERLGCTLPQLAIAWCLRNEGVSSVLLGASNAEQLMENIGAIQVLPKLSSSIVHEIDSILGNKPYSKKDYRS
Chain of Muscarinic acetylcholine receptor M4 (Homo sapiens) (P08173 whole entry, looked up): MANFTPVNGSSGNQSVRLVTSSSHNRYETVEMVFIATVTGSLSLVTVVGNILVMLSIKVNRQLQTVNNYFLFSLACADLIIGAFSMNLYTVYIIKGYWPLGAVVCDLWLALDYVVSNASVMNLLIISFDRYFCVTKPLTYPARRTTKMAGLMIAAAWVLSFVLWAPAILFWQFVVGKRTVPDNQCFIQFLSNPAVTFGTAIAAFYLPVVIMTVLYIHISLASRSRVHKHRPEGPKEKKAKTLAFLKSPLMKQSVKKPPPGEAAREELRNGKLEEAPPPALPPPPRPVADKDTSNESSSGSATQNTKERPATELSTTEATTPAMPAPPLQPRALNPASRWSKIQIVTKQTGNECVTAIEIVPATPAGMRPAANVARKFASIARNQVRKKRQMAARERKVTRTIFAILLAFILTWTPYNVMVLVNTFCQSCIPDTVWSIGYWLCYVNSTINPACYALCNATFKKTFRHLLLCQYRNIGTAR

SMILES | cell count [1] | inhibition [1] | inhibition of aggregation [2] | nuclei count [2] [%] | inhibition [3] | nuclei count [3] [%] | fluorescence slope [4] | NADPH fluorescence slope [5] | fluorescence slope [6] | inhibition [7] | inhibition [8]
Cc1ccnc(NS(=O)(=O)c2ccc(N=CC3=C(O)CC(C)(C)CC3=O)cc2)n1 | 395 | 2.5% (inactive) | -9% (inactive) | 79.4 | 7.7% (inactive) | 110 | -0.474 (inactive) | 9.9e-06 (inactive) | 0.00511 (inactive) | 7.45% (inactive) | 1.62% (inactive)
CC1(C)Cc2nc3oc4c(N(CCO)Cc5ccccc5)ncnc4c3cc2CO1 | 558 | 6.7% (inactive) | -1.1% (inactive) | 101 | -29.7% (inactive) | 122 | -0.27 (inactive) | -1.6e-05 (inactive) | 0.0057 (inactive) | -1.42% (inactive) | 5.17% (inactive)
Cc1occc1C(=O)Nc1cccc2ccccc12 | 670 | 5.2% (inactive) | 16.6% (inactive) | 97.2 | -185% (inactive) | 100 | -0.546 (inactive) | 7.3e-06 (inactive) | 0.00507 (inactive) | -27.7% (inactive) | -86.3% (inactive)
O=C(CN1CCOCC1)N1CCN(C(=O)CN2CCOCC2)CC1 | 557 | -51% (inactive) | -14% (inactive) | 120 | -63.9% (inactive) | 120 | -0.468 (inactive) | 9.6e-05 (inactive) | 0.00604 (inactive) | 12.4% (inactive) | 17.7% (inactive)
CC(C)Oc1cccc(-c2cc(C(=O)N3CCN(S(C)(=O)=O)CC3)c3ccccc3n2)c1 | 638 | 11.6% (inactive) | 11.2% (inactive) | 108 | -49% (inactive) | 95 | -0.454 (inactive) | 2e-05 (inactive) | 0.00711 (inactive) | -23% (inactive) | -35.2% (inactive)
COc1ccc(C(=O)Nn2c(SCC(=O)NCC3CCCO3)nc3ccccc3c2=O)cc1 (centres undefined) | 512 | -3.6% (inactive) | 13.2% (inactive) | 103 | -60.6% (inactive) | 106 | -0.511 (inactive) | -6.1e-05 (inactive) | 0.00522 (inactive) | 15.1% (inactive) | 49.1% (inactive)
Cn1c(=O)n(C)c2cc(CNc3ccc(N4CCOCC4)c(C(=O)O)c3)ccc21 | 350 | -0.2% (inactive) | 3% (inactive) | 107 | -9.8% (inactive) | 110 | -0.423 (inactive) | 0.00012 (inactive) | 0.00799 (inactive) | 13.1% (inactive) | 5.3% (inactive)
CCOC(=O)CSc1nnc(CNC(=O)c2cccs2)n1-c1cc(OC)ccc1OC | 521 | -3.3% (inactive) | -5.1% (inactive) | 103 | -7.4% (inactive) | 95.1 | -0.545 (inactive) | -2.7e-05 (inactive) | 0.00509 (inactive) | 0.513% (inactive) | 17.5% (inactive)
Cc1ccc(NS(=O)(=O)c2cn(C)cn2)cc1 | 491 | -0.5% (inactive) | 7.8% (inactive) | 89.1 | 3.6% (inactive) | 107 | -0.44 (inactive) | -0.000336 (inactive) | 0.00531 (inactive) | 15.2% (inactive) | 17.6% (inactive)
CCSc1nnc(NC(=O)c2nn(C(C)C)c(=O)c3ccccc23)s1 | 221 | 3.9% (inactive) | 15.4% (inactive) | 71.5 | 31.6% (inactive) | 94 | -0.408 (inactive) | -0.000337 (inactive) | 0.00464 (inactive) | 9.39% (inactive) | 11.7% (inactive)
Cc1cccc(N2CCN(C(=O)c3ccc(NS(=O)(=O)c4c(C)noc4C)cc3)CC2)c1C | 334 | 5.4% (inactive) | -23.1% (inactive) | 97.7 | -283% (inactive) | 84.9 | -0.545 (inactive) | -7.3e-05 (inactive) | 0.00603 (inactive) | -6.14% (inactive) | -0.151% (inactive)
CC(=O)C1=C(O)C(=O)N(Cc2ccco2)C1c1ccc2c(c1)OCO2 (centres undefined) | 403 | 10.9% (inactive) | 1.6% (inactive) | 104 | 7.1% (inactive) | 116 | -0.513 (inactive) | -2.5e-05 (inactive) | 0.00429 (inactive) | 0.0775% (inactive) | 11.9% (inactive)
c1ccc(-c2cc3c(nn2)CCc2nonc2-3)cc1 | 339 | 2.4% (inactive) | 19.1% (inactive) | 100 | -9.2% (inactive) | 111 | -0.543 (inactive) | -0.00017 (inactive) | 0.00417 (inactive) | -15.2% (inactive) | -31.9% (inactive)
COc1ccc(C2C3=C(CC(C)(C)CC3=O)Oc3ncn4nc(-c5cccnc5)nc4c32)cc1 (centres undefined) | 474 | 2.7% (inactive) | 2% (inactive) | 83.8 | -78.2% (inactive) | 144 | -0.327 (inactive) | -2.3e-05 (inactive) | 0.00713 (inactive) | -0.431% (inactive) | 17.2% (inactive)
